The structures appear in SMILES notation. ≈ marks a conversion by molar mass, not a printed value. Calls of active or inactive are those of the source. No cut-off for these calls is given here.

In general, MIC refers to the lowest concentration that inhibits growth of the organism.

Format in all cases: functional
Experiment [1] concerns Candida albicans. In words: Antifungal activity against Candida albicans assessed as growth inhibition after 48 hrs by broth microdilution method. The gist of the method:
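MIC by broth microdilution in Sabouraud liquid medium. DMSO stocks are serially diluted two-fold in broth and inoculated with C. albicans. Sealed plates are incubated in a humid chamber at 36 °C for 48 h. The MIC is the lowest concentration without visible turbidity. Run only for compounds giving zones >10 mm.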
For orientation: Dilution methods test growth across graded concentrations, often in twofold steps.

The test system of experiment [2] is Escherichia coli. In words: Antibacterial activity against Escherichia coli MTCC 443 assessed as growth inhibition after 24 hrs by broth microdilution method. The procedure, abridged:
(§1)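 MIC by broth microdilution in Müller-Hinton broth. DMSO stocks are diluted in broth to give two-fold serial dilutions, and about 10^6 CFU/mL of bacteria is added per well. Sealed plates are incubated in a humid chamber at 36 °C for 24 h. The MIC is the lowest concentration showing no visible turbidity. Run only for compounds giving zones >10 mm.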

Experiment [3] relates to Staphylococcus aureus. Nature of the experiment: Antibacterial activity against Staphylococcus aureus MTCC 96 assessed as growth inhibition at 1 mg/mL after 24 hrs by […] method. Particulars: for zone of inhibition at 1000 µg/mL: MTCC 96, 24 h, read-out: DIZ. The gist of the method: (§2)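 Sterile filter-paper discs soaked in a 1 mg/mL DMSO solution of the compound are placed on nutrient agar seeded with about 10^6 CFU/mL of bacteria, in triplicate. Plates are incubated at 36 °C for 24 h. The read-out is the mean diameter of the inhibition zone in mm. DMSO alone serves as the control.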

The test system of experiment [4] is Staphylococcus aureus. In words: Antibacterial activity against Staphylococcus aureus MTCC 96 assessed as growth inhibition after 24 hrs by broth microdilution method. The gist of the method: as §1
In experiment [5] the test system is Candida albicans. In words: Antifungal activity against Candida albicans assessed as growth inhibition at 1 mg/mL after 48 hrs by […] method. Conditions: read-out: DIZ. The procedure, abridged: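 Sterile filter-paper discs soaked in a 1 mg/mL DMSO solution of the compound are placed on nutrient agar seeded with about 10^4 CFU/mL of C. albicans, in triplicate. Plates are incubated at 36 °C for 48 h. The read-out is the mean diameter of the inhibition zone in mm, with a DMSO-only control.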

Experiment [6] relates to Escherichia coli. In words: Antibacterial activity against Escherichia coli MTCC 443 assessed as growth inhibition at 1 mg/mL after 24 hrs by […] method. Conditions: for zone of inhibition at 1000 µg/mL: MTCC 443, 24 h, read-out: DIZ. The gist of the method: as §2

As for `C/C(=N\NC(=O)c1sc(=S)n(-c2ccccc2)c1N)c1cc2c(ccc3ccccc32)oc1=O`, the MIC in experiment [1] amounted to 125 µg/mL (≈ 257 µM); in experiment [2] (MTCC 443, 24 h), 93.7 µg/mL (≈ 193 µM); in experiment [4] (MTCC 96, 24 h), 125 µg/mL (≈ 257 µM). Also, the zone of inhibition at 1000 µg/mL was 26 mm in experiment [3], 15 mm in experiment [5] and 27 mm in experiment [6].
For `C/C(=N\NC(=O)c1c(N)sc2c1CCCC2)c1cc2c(ccc3ccccc32)oc1=O`, the MIC in experiment [1] came to 500 µg/mL (≈ 1160 µM); in experiment [4] (MTCC 96, 24 h), 375 µg/mL (≈ 869 µM). Besides, the MIC result in experiment [2] is “inactive”. Further, the results for the zone of inhibition at 1000 µg/mL in experiment [3] and in experiment [5] were 5 mm and 9 mm, respectively. For the same molecule, the “growth inhibition (GI)” value in experiment [6] was “inactive”.
Take `C/C(=N\NC(=O)/C(C#N)=C/N(C)C)c1cc2c(ccc3ccccc32)oc1=O`: the MIC in experiment [1] stood at 750 µg/mL (≈ 2000 µM). Besides, the MIC entry in experiment [2] and in experiment [4] was “inactive” each time. For the same molecule, the “growth inhibition (GI)” value in experiment [3] and in experiment [6] was “inactive” throughout. Also, in experiment [5], the zone of inhibition at 1000 µg/mL was found to be 7 mm.
On to `C/C(=N\n1c(N)c(C#N)c(-c2ccc(F)cc2)c(C#N)c1=O)c1cc2c(ccc3ccccc32)oc1=O`, for which the MIC came to 375 µg/mL (≈ 766 µM) in experiment [1]; 125 µg/mL (≈ 255 µM) in experiment [2] (MTCC 443, 24 h); 125 µg/mL (≈ 255 µM) in experiment [4] (MTCC 96, 24 h). The zone of inhibition at 1000 µg/mL in experiment [3] stood at 21 mm; in experiment [5] it was 10 mm; in experiment [6] it was 21 mm.
For `C/C(=N\NC(=O)/C(C#N)=C/c1cccnc1)c1cc2c(ccc3ccccc32)oc1=O`, the MIC worked out at 125 µg/mL (≈ 306 µM) in experiment [1]; 125 µg/mL (≈ 306 µM) in experiment [2] (MTCC 443, 24 h); 125 µg/mL (≈ 306 µM) in experiment [4] (MTCC 96, 24 h). The zone of inhibition at 1000 µg/mL in experiment [3] is 22 mm; in experiment [5] it was 19 mm; in experiment [6] it was 23 mm.
For the molecule `C/C(=N\NC(=O)/C(C#N)=N/Nc1ccc(C)cc1)c1cc2c(ccc3ccccc32)oc1=O`, the MIC in experiment [1] was found to be 125 µg/mL (≈ 286 µM); in experiment [2] (MTCC 443, 24 h), 125 µg/mL (≈ 286 µM); in experiment [4] (MTCC 96, 24 h), 125 µg/mL (≈ 286 µM). For the same molecule, the zone of inhibition at 1000 µg/mL in experiment [3] worked out at 24 mm; in experiment [5] it was 21 mm; in experiment [6] it was 24 mm.
As for `C/C(=N\n1c(O)c(C#N)c(-c2cccc(O)c2)c(C#N)c1=O)c1cc2c(ccc3ccccc32)oc1=O`, the MIC is 188 µg/mL (≈ 384 µM) in experiment [1]; 125 µg/mL (≈ 256 µM) in experiment [2] (MTCC 443, 24 h); 250 µg/mL (≈ 512 µM) in experiment [4] (MTCC 96, 24 h). The results for the zone of inhibition at 1000 µg/mL in experiment [3], in experiment [5] and in experiment [6] were 12 mm, 19 mm and 24 mm, respectively.
For the molecule `C/C(=N\N1C(=O)C(C#N)C=C1c1ccccc1)c1cc2c(ccc3ccccc32)oc1=O` (configuration not stated), the MIC in experiment [1] stood at 250 µg/mL (≈ 596 µM); in experiment [2] (MTCC 443, 24 h), 250 µg/mL (≈ 596 µM); in experiment [4] (MTCC 96, 24 h), 125 µg/mL (≈ 298 µM). For the same molecule, the zone of inhibition at 1000 µg/mL in experiment [3] amounted to 13 mm; in experiment [5], 13 mm; in experiment [6], 16 mm.
For `C/C(=N\n1c(N)cc(N)c(C#N)c1=O)c1cc2c(ccc3ccccc32)oc1=O`, the MIC in experiment [1] was 125 µg/mL (≈ 324 µM); in experiment [2] (MTCC 443, 24 h) it was 125 µg/mL (≈ 324 µM); in experiment [4] (MTCC 96, 24 h), 375 µg/mL (≈ 973 µM). The figures for the zone of inhibition at 1000 µg/mL in experiment [3], in experiment [5] and in experiment [6] were 8 mm, 18 mm and 23 mm, respectively.
Take `C/C(=N\NC(=O)/C(C#N)=C/c1ccc(Cl)cc1)c1cc2c(ccc3ccccc32)oc1=O`: the MIC in experiment [1] was 125 µg/mL (≈ 283 µM); in experiment [2] (MTCC 443, 24 h), 250 µg/mL (≈ 566 µM); in experiment [4] (MTCC 96, 24 h) it was 188 µg/mL (≈ 424 µM). Besides, the values for the zone of inhibition at 1000 µg/mL in experiment [3], in experiment [5] and in experiment [6] were 23 mm, 17 mm and 17 mm, respectively.
Regarding `Clc1ccccc1C(c1ccccc1)(c1ccccc1)n1ccnc1` [CLOTRIMAZOLE], the MIC in experiment [1] came to 5.8 µg/mL (≈ 16.8 µM). Further, the zone of inhibition at 1000 µg/mL in experiment [5] turned out to be 30 mm.
For `C/C(=N\NC(=O)/C(C#N)=C/c1ccc(F)cc1)c1cc2c(ccc3ccccc32)oc1=O`, the minimal inhibitory concentration (MIC) in experiment [1] was 125 µg/mL (≈ 294 µM); in experiment [2] (MTCC 443, 24 h), 250 µg/mL (≈ 588 µM); in experiment [4] (MTCC 96, 24 h), 125 µg/mL (≈ 294 µM). Also, the zone of inhibition at 1000 µg/mL in experiment [3] came to 22 mm; in experiment [5], 18 mm; in experiment [6], 20 mm.
Turning to `COc1ccc(OC)c(-c2c(C#N)c(O)n(/N=C(\C)c3cc4c(ccc5ccccc54)oc3=O)c(=O)c2C#N)c1`, the MIC in experiment [1] turned out to be 250 µg/mL (≈ 469 µM); in experiment [2] (MTCC 443, 24 h), 188 µg/mL (≈ 352 µM); in experiment [4] (MTCC 96, 24 h) it was 250 µg/mL (≈ 469 µM). For the same molecule, the figures for the zone of inhibition at 1000 µg/mL in experiment [3], in experiment [5] and in experiment [6] were 13 mm, 10 mm and 20 mm, respectively.
With `CC1(C)S[C@@H]2[C@H](NC(=O)[C@H](N)c3ccccc3)C(=O)N2[C@H]1C(=O)O` [AMPICILLIN], the MIC in experiment [2] (MTCC 443, 24 h) was 125 µg/mL (≈ 358 µM); in experiment [4] (MTCC 96, 24 h) it was 188 µg/mL (≈ 537 µM). The zone of inhibition at 1000 µg/mL in experiment [3] is 25 mm; in experiment [6] it was 27 mm.
On to `COc1ccc(OC)c(-c2c(C#N)c(N)n(/N=C(\C)c3cc4c(ccc5ccccc54)oc3=O)c(=O)c2C#N)c1`, for which the MIC in experiment [1] worked out at 125 µg/mL (≈ 235 µM); in experiment [2] (MTCC 443, 24 h) it was 125 µg/mL (≈ 235 µM); in experiment [4] (MTCC 96, 24 h), 125 µg/mL (≈ 235 µM). For the same molecule, the figures for the zone of inhibition at 1000 µg/mL in experiment [3], in experiment [5] and in experiment [6] were 23 mm, 18 mm and 23 mm, respectively.
`C/C(=N\NC(=O)c1cc2c(ccc3ccccc32)oc1=O)c1cc2c(ccc3ccccc32)oc1=O`: the MIC in experiment [1] stood at 188 µg/mL (≈ 395 µM); in experiment [2] (MTCC 443, 24 h), 93.7 µg/mL (≈ 197 µM); in experiment [4] (MTCC 96, 24 h), 62.5 µg/mL (≈ 132 µM). In addition, the zone of inhibition at 1000 µg/mL stood at 27 mm in experiment [3], 20 mm in experiment [5] and 28 mm in experiment [6].
`C/C(=N\NC(=O)CC#N)c1cc2c(ccc3ccccc32)oc1=O`: the MIC was 250 µg/mL (≈ 783 µM) in experiment [1]; 125 µg/mL (≈ 391 µM) in experiment [2] (MTCC 443, 24 h); 125 µg/mL (≈ 391 µM) in experiment [4] (MTCC 96, 24 h). For the same molecule, the zone of inhibition at 1000 µg/mL in experiment [3] was determined as 21 mm; in experiment [5], 11 mm; in experiment [6] it was 23 mm.
With `C/C(=N\NC(=O)c1sc(N)c(C#N)c1N)c1cc2c(ccc3ccccc32)oc1=O`, in experiment [1], the MIC came to 125 µg/mL (≈ 299 µM). Also, the MIC result in experiment [2] and in experiment [4] was “inactive” throughout. Moreover, the “growth inhibition (GI)” value in experiment [3] and in experiment [6] was “inactive” throughout. Moreover, in experiment [5], the zone of inhibition at 1000 µg/mL stood at 20 mm.

Values taken from ChEMBL document CHEMBL3085640, “Synthesis and antimicrobial activity of some novel hydrazide, benzochromenone, dihydropyridine, pyrrole, thiazole and thiophene derivatives” (2013).
